Assay outcomes from PubChem BioAssay.
DNMT1 inh: human DNMT1 methyltransferase inhibitors, primary screen, biochemical, molecular beacon, fluorescence, HinP1I cleavage, uHTS. 360,000 compounds, 0.83% hits. DNA (cytosine-5)-methyltransferase 1 (Homo sapiens), P26358. inhibition (reported as % activation of signal), % at 10 µM; in the data active = inhibition above about 50%
Scp-1 inhibitor: Scp-1 phosphatase inhibitors, primary screen, biochemical, colorimetric, uHTS | Recombinant Scp1, phosphopeptide, malachite green phosphate absorbance | inhibition, % at 20 µM | 340,000 compounds, 0.88% hits | AID 493091, 2011;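 active = inhibition above about 50% at 20 µM, limit read from the data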;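 note: plate controls were DMSO wells with enzyme for no effect and wells lacking enzyme for full effect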
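System: truncated SCP-1 phosphatase (76-261aa); medium: Tris acetate buffer pH 5.5 with MgCl2 and Tween-20; incubation: 45 min room-temperature reaction, 5 min colour, 30 min stabiliser; compound: single 20 µM dose, 1% DMSO; reagent: Phosphorylated 17-residue peptide substrate; read-out: % inhibition at 20 µM; technique: colorimetric free-phosphate detection, absorbance 630 nm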
STEP block: STEP phosphatase inhibitors, primary screen, biochemical, fluorescence intensity, uHTS; Tyrosine-protein phosphatase non-receptor type 5 (Homo sapiens), P54829; recombinant STEP, OMFP fluorogenic substrate; inhibition, % at 20 µM; 360,000 compounds, 0.25% hits; AID 588621, 2011;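 active = inhibition at 20 µM, scaled per plate between control wells, above about 37%, limit read from the data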;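 note: 0% = DMSO with enzyme and substrate and 100% = substrate only without enzyme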
Target sequence (P54829 whole entry, looked up): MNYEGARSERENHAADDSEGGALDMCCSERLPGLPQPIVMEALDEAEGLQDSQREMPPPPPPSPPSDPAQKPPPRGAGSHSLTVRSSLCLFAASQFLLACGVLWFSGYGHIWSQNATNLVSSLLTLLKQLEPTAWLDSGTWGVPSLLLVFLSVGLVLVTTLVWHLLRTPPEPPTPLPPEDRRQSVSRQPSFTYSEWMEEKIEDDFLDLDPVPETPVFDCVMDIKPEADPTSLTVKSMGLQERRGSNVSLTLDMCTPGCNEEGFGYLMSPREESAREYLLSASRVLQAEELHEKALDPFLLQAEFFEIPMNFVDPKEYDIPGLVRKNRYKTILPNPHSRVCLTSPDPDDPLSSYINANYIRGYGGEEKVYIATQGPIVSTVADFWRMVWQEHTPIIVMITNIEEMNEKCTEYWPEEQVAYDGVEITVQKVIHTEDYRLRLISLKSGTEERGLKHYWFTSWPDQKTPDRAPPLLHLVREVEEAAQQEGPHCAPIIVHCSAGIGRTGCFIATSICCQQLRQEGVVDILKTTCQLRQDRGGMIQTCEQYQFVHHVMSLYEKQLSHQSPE
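System: STEP (striatal-enriched tyrosine phosphatase) enzyme, cell-free; medium: Bis-Tris pH 6.0 buffer with DTT, detergent; dosing: 20 µM, 1% DMSO; times: reaction 20 min, ambient temperature; detection: fluorescence, 480/540 nm; read-out basis: normalized % inhibition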
NadD block: inhibitors of S. aureus NadD, primary screen, biochemical, colorimetric, uHTS; purified NadD enzyme, colorimetric absorbance read-out; inhibition, % at 20 µM; AID 602399, 2012; 360,000 compounds, 0.78% hits; Nicotinate-nucleotide adenylyltransferase NadD (Staphylococcus aureus N315); in the data active = inhibition above about 26%
SUMO1-SIM PPI: modulators of SUMO1 protein-protein interactions, primary screen, biochemical, uHTS. 360,000 compounds, 0.33% hits. Small ubiquitin-related modifier 1 (Homo sapiens), P63165. AID 602429, 2012. inhibition, % at 20 µM. SUMO1 binding to a labelled peptide, TR-FRET, 1 h; in the data active = inhibition above about 37%
LMPTP block: LMPTP phosphatase inhibitors, primary screen, biochemical, fluorescence intensity, uHTS; AID 651560, 2012; 360,000 compounds, 0.22% hits; Low molecular weight phosphotyrosine protein phosphatase (Homo sapiens), P24666; inhibition, % at 20 µM; recombinant LMPTP-A, OMFP fluorogenic substrate;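 active = compounds that cut the enzyme signal by at least half of the control window in the single-dose screen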;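 note: plate controls were DMSO wells with enzyme plus substrate for no effect and substrate without enzyme for full effect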
Target sequence (P24666 whole entry, looked up): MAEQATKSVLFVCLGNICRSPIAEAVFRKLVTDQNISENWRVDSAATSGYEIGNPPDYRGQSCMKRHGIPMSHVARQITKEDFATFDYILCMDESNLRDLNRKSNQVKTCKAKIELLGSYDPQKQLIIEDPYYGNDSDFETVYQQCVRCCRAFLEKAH
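Test system – LMPTP-A enzyme · Amount – LMPTP-A at 0.625 nM final in the reaction · Buffer or medium – Bis-Tris pH 6.0, DTT, detergent · Reagent – OMFP 400 µM · Doses – single 20 µM dose · Schedule – reaction 50 min, room temperature, dark · Detection – fluorescence intensity of OMFP turnover product · Evaluation – percent inhibition versus substrate-only and uninhibited controls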
DNMT1 inh conf: DNMT1 methyltransferase inhibitor retest, confirmation, biochemical, molecular beacon, fluorescence, single concentration. shares compounds with DNMT1 inh. DNMT1 molecular beacon HinP1I cleavage. inhibition, % at 10 µM. 2,300 compounds, 8% hits. AID 602385, 2012;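 active = average inhibition of at least 30% in the single-concentration confirmation test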
DNMT1 interf: counter-screen for DNMT1 inhibitors: spectral interference; shares compounds with DNMT1 inh; DNMT1 molecular beacon spectral interference counterscreen, fluorescence 485/520; activation (fluorescence interference), % at 10 µM; 2,300 compounds, 1% hits; AID 602387;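 active = activation of at least 30% at 10 µM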;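 note: DNMT1 catalytic domain with a HinP1I cleavage step and a FAM/dabcyl DNA beacon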
* = called active by the depositor; . = no result given. A selection: hits, their analogues and other compounds. The true share with any hit is near 2.4%.

SMILES | DNMT1 inh | Scp-1 inhibitor | STEP block | NadD block | SUMO1-SIM PPI | LMPTP block | DNMT1 inh conf | DNMT1 interf
Cc1cc(C)cc(-n2nnc3ccccc3c2=O)c1 | 4 | . | 3 | -4 | -7 | -1 | . | .
O=C(c1cccc(C(F)(F)F)c1)N1CCOc2ccccc21 | 54* | -3 | 0 | -1 | 0 | 0 | 5 | 7
CC1(C(=O)Nc2ccc3c(c2)OCCO3)CCN1C(=O)c1ccccc1CCc1ccccc1 (stereo unspecified) | -4 | . | 1 | -13 | 9 | 2 | . | .
COC(=O)c1ccc(NC(=O)CCc2nnc3ccc(NCc4ccco4)nn23)cc1 | 8 | 1 | -1 | 1 | 11 | 1 | . | .
COc1ccc(N2Cc3cccc(C(=O)NC(C)CCc4ccco4)c3C2=O)cc1 (stereo unspecified) | 77* | 79* | 2 | 6 | 5 | 12 | 3 | 1
O=C(O)CCc1ccc(-c2ccccc2)n1Cc1ccco1 | 27 | -4 | -1 | 0 | 3 | 1 | . | .
COc1cc(NC(=O)c2ccc(Cl)cc2Cl)ccc1-c1cc2ccccc2oc1=O | 66* | -4 | -1 | 18 | 2 | 4 | -1 | -2
OCC1OC(Oc2cccc3ccccc23)C(O)C(O)C1O (stereo unspecified) | -1 | -16 | 3 | -5 | -3 | -1 | . | .
Nc1nnc(SCC(=O)Nc2cccc(S(N)(=O)=O)c2)s1 | 92* | 5 | 2 | -2 | -2 | 0 | 3 | 4
Fc1ccc(CNc2ccc(N3CCN(Cc4ccccc4)CC3)cc2)cc1 | 62* | 6 | 2 | 2 | -1 | 2 | 1 | 4
Cc1cc(C(=O)NCc2ccc(Cl)cc2)n(-c2ccccc2)n1 | 0 | 9 | 0 | -10 | -3 | 1 | . | .
Cc1ccc2nc(Nc3ccc4[nH]c(=O)[nH]c4c3)c(-n3nc(C)cc3C)nc2c1 | 51* | -1 | 1 | 8 | -4 | 4 | 3 | 2
CC[n+]1c(/C=C(/C)SC)sc2ccccc21 | 2 | -11 | -2 | -1 | -4 | 0 | . | .
OCC1(CCOc2ccccc2)CCN(Cc2ccccc2C(F)(F)F)CC1 | 0 | -5 | -1 | -8 | 2 | -2 | . | .
O=C(Nc1cccc(S(=O)(=O)NC2=NCCCCC2)c1)c1cc(-c2ccccc2)nc2ccccc12 | 1 | 0 | -2 | 17 | -11 | 2 | . | .
CNc1cc(=O)n(C)c(=O)n1-c1ccccc1 | 2 | -2 | 0 | -2 | 3 | -1 | . | .
C=CCSc1ncc(C(=O)OCC)c(N)n1 | 1 | -1 | -3 | 2 | 2 | 3 | . | .
CC(Sc1nnnn1C)C(=O)Nc1cc(S(=O)(=O)N2CCCCC2)ccc1Cl (stereo unspecified) | 8 | -10 | -1 | 1 | 16 | -1 | . | .
CCn1nnnc1NCc1ccc(N2CCCC2)cc1 | 82* | -2 | 4 | 29 | 0 | 60* | 4 | 3
CN(C)S(=O)(=O)N(CC(=O)N(Cc1ccccc1)Cc1ccccc1)c1ccccc1 | 56* | 39 | 7 | -7 | 1 | 13 | 3 | 4
CCOc1ccccc1CNC(=O)CCCn1ncn2c(cc3occc32)c1=O | -5 | -2 | 2 | 2 | -7 | 1 | . | .
Nc1nnnn1/N=C/c1ccccc1OCc1ccc(Cl)cc1Cl | 52* | -6 | -3 | -7 | 0 | 1 | 7 | 5
Cc1cc(C)n(/N=C/c2c[nH]c3ccccc23)c(=O)c1C#N | 4 | 1 | -1 | -3 | -4 | 1 | . | .
S=c1[nH]nc(-c2ccncc2)n1/N=C/C=C/c1ccco1 | 63* | 8 | 1 | 6 | 27 | -1 | 4 | 3
Cc1ccc(NCC(=O)N/N=C\c2cccc(O)c2)cc1 | 58* | -3 | -4 | 6 | 1 | 0 | 0 | 4
SMILES | DNMT1 inh | Scp-1 inhibitor | STEP block | NadD block | SUMO1-SIM PPI | LMPTP block | DNMT1 inh conf | DNMT1 interf
N#Cc1c(SCC(=O)Nc2nccs2)nc2c(c1-c1ccco1)CCCC2 | 60* | -2 | 7 | 22 | 8 | 1 | 5 | 0
CCOc1cc2c(C#N)c(N(CC)CC)nc(N)c2c(N)n1 | 85* | 2 | 8 | 4 | 49* | 20 | 6 | 6
Cc1ccccc1CNc1ccc(C(CC(N)=O)NC(=O)c2ccc(Br)cc2)cc1[N+](=O)[O-] (stereo unspecified) | 61* | -10 | -1 | 0 | -14 | 0 | 0 | -1
O=C(Cc1n[nH]c(=O)c2ccccc12)N1CCN(c2ccc(F)cc2)CC1 | 1 | -12 | 4 | 0 | 0 | 1 | . | .
CC(C)(C)c1cccc(P(=O)(c2ccccc2)c2ccccc2)c1O | -1 | -5 | 0 | -1 | -3 | 0 | . | .
COc1cccc(NC(=O)c2oc3ccccc3c2NC(=O)C(C)(C)C)c1 | 4 | -8 | -1 | -8 | 0 | 5 | . | .
